Reference: ChEMBL document CHEMBL4706775, “Discovery of Arylsulfonamide Na1.7 Inhibitors: IVIVC, MPO Methods, and Optimization of Selectivity Profile” (ACS Med Chem Lett, 2021)

Key:
[1] = Apparent permeability in MDCK cells by Monolayer assay; assay type: ADME, cell-based, Canis lupus familiaris; details: dog
[2] = biological target: Sodium channel protein type 9 subunit alpha (Homo sapiens, UniProt Q15858); assay: Inhibition of human Nav1.7 alpha expressed in HEK293 cells incubated for 5 mins with 6 consecutive train pulses to -10 mV at 0.1 Hz and holding potential of -65 mV by Qube-automated patch clamp assay; assay type: cell-based
[3] = biological target: Sodium channel protein type 8 subunit alpha (Homo sapiens, UniProt Q9UQD0); assay: Inhibition of human Nav1.6 alpha expressed in HEK293 cells incubated for 5 mins with 6 consecutive train pulses to -10 mV at 0.1 Hz and holding potential of -65 mV by Qube-automated patch clamp assay; assay type: ADME, cell-based
[4] = Intrinsic clearance in rat at 0.05 mg/kg, iv administered as cassette dose or 2 mg/kg, iv administered as single dose; details: in vivo
[5] = Oral bioavailability in dog; assay type: ADME, organism-based, Canis lupus familiaris; details: in vivo
[6] = Half life in dog; assay type: ADME, Canis lupus familiaris; details: in vivo
[7] = Kinetic solubility of compound at pH 2 by HPLC analysis; assay type: physicochemical; details: buffer, read-out: Kinetic_solubility
Cytochrome P450 2C9 = Cytochrome P450 2C9 (Homo sapiens, UniProt P11712); assay: Inhibition of CYP2C9 (unknown origin); assay type: ADME
Mus musculus [8] = assay: Reversal of formalin-induced nociception in po dosed C57BL/6 mouse pretreated with compound for 15 mins followed by formalin challenge and measured after 20 to 35 mins; assay type: functional; details: time min <=75
Method in brief: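 C57BL/6 mice given compound orally at three dose levels or vehicle (10% Tween 80, 5 mL/kg) 15 min before formalin injection; nociceptive behaviors scored in phase 1 and phase 2; N = 8/group; within-subject ANOVA and 1-sample t test versus vehicle.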

[9] = Drug concentration in mouse CSF at 100 mg/kg, po measured after 1.25 hrs; assay type: ADME, organism-based, Cerebrospinal fluid; details: read-out: Ct
[10] = Dissociation constant, pKa of the amine compound; assay type: physicochemical
[11] = Dissociation constant, pKa of the sulfonamide compound; assay type: physicochemical
[12] = Inhibition of rhesus monkey Nav1.7 alpha expressed in HEK293 cells; assay type: cell-based, Macaca mulatta
[13] = Clearance in dog; assay type: ADME, Canis lupus familiaris; details: in vivo
Mus musculus [14] = species on record: Mus musculus; assay: Analgesic activity in mouse models of formalin-induced nociception assessed as reduction in paw pain; assay type: functional
[15] = Drug concentration in plasma of formalin-induced C57BL/6 mouse model of formalin-induced pain at 300 mg/kg, po pretreated with compound for 15 mins followed by formalin challenge and measured after […]; assay type: ADME, organism-based
[16] = Drug concentration in plasma of formalin-induced C57BL/6 mouse model of formalin-induced pain at 30 mg/kg, po pretreated with compound for 15 mins followed by formalin challenge and measured after […]; assay type: ADME, organism-based
[17] = Protein binding in human plasma; assay type: ADME, cell-free; details: read-out: PPB (converted)
[18] = Clearance in rat; assay type: ADME; details: in vivo
PXR = biological target: T1, PXR (Homo sapiens, UniProt O75469); assay: Activation of PXR (unknown origin) relative to control; assay type: ADME
T1 sequence (O75469 whole entry): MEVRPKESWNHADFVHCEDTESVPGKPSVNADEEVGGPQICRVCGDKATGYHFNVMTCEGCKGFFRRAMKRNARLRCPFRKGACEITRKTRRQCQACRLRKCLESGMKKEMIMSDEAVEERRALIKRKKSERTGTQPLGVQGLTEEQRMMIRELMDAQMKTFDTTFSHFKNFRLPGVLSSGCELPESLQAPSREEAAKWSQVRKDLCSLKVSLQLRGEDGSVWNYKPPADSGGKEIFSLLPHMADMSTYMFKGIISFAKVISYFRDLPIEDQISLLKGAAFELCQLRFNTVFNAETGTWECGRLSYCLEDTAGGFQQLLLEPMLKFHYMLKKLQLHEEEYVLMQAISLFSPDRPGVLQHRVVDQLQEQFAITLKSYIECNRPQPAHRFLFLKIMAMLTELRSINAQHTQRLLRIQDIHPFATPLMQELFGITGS

Cytochrome P450 2D6 = Cytochrome P450 2D6 (Homo sapiens, UniProt P10635); assay: Inhibition of […] (unknown origin); assay type: ADME
Cytochrome P450 3A4 = Cytochrome P450 3A4 (Homo sapiens, UniProt P08684); assay: Inhibition of CYP3A4 (unknown origin); assay type: ADME
[19] = Protein binding in rhesus monkey plasma; assay type: ADME, cell-free, Macaca mulatta; details: read-out: PPB (converted)
[20] = Volume of distribution at steady state in rat; assay type: ADME; details: in vivo, read-out: Vdss
Mus musculus [21] = assay: Analgesic activity against formalin-induced nociception in po dosed C57BL/6J mouse pretreated with compound for 15 mins followed by formalin challenge and measured after […]; assay type: functional, organism-based
[22] = Unbound plasma concentration in rhesus monkey at 19.2 mg/kg; assay type: ADME, organism-based, Macaca mulatta; details: in vivo
Method in brief: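 Anesthetized rhesus monkeys, n = 4, imaged by olfactory-bulb fMRI over 2 h; IV infusion in 30% Captisol (~8 mL/animal) started at 1 h and continued for 1 h; unbound plasma concentration determined alongside olfactory inhibition.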

[23] = Protein binding in mouse plasma; assay type: ADME, cell-free; details: read-out: PPB (converted)
[24] = Clearance in rhesus monkey; assay type: ADME, Macaca mulatta; details: in vivo
[25] = Oral bioavailability in rat; assay type: ADME, organism-based; details: in vivo
[26] = Half life in rat; assay type: ADME; details: in vivo
P-glycoprotein [27] = assay: Substrate activity at human p-glycoprotein assessed as efflux ratio of permeability across basal to apical membrane over apical to basal membrane; assay type: ADME; details: not told
Nav1.5 = Nav1.5 (Homo sapiens, UniProt Q14524); assay: Inhibition of human Nav1.5 alpha expressed in HEK293 cells expressed in HEK293 cells incubated for 5 mins with 6 consecutive train pulses to -10 mV at 0.1 Hz and holding potential of -65 mV by Qube-automated patch clamp assay; assay type: ADME, cell-based; details: HEK293 cells expressing human Nav1.5 alpha
[28] = Volume of distribution at steady state in rhesus monkey; assay type: ADME, Macaca mulatta; details: in vivo, read-out: Vdss
[29] = biological target: T2, Nuclear receptor subfamily 1 group I member 2 (Homo sapiens, UniProt O75469); assay: Activation of PXR (unknown origin); assay type: ADME
T2 sequence (O75469 whole entry): T1 sequence (O75469 whole entry)

[30] = Intrinsic Clearance in dog; assay type: ADME, Canis lupus familiaris
[31] = Distribution coefficient, log D of the compound by MSD HPLC analysis; assay type: physicochemical; details: octanol/water
[32] = Volume of distribution at steady state in dog; assay type: ADME, Canis lupus familiaris; details: in vivo, read-out: Vdss
[33] = Drug concentration in mouse brain at 100 mg/kg, po measured after 1.25 hrs; assay type: ADME, organism-based; details: read-out: Ct
P-glycoprotein [34] = assay: Substrate activity at rat p-glycoprotein assessed as efflux ratio of permeability across basal to apical membrane over apical to basal membrane; assay type: ADME; details: not told
[35] = Selectivity ratio of IC50 for human Nav 1.6 alpha expressed in HEK293 cells to IC50 for human Nav 1.7 alpha expressed in HEK293 cells
[36] = Oral bioavailability in rhesus monkey; assay type: ADME, organism-based, Macaca mulatta; details: in vivo
[37] = Drug concentration in plasma of formalin-induced C57BL/6 mouse model of formalin-induced pain at 100 mg/kg, po pretreated with compound for 15 mins followed by formalin challenge and measured after […]; assay type: ADME, organism-based
[38] = Intrinsic Clearance in rhesus monkey; assay type: ADME, Macaca mulatta
[39] = Half life in rhesus monkey; assay type: ADME, Macaca mulatta; details: in vivo
[40] = Drug concentration in mouse plasma at 100 mg/kg, po measured after 1.25 hrs; assay type: ADME, organism-based
[41] = Selectivity ratio of IC50 for human Nav 1.5 expressed in HEK293 cells to IC50 for human Nav 1.7 alpha expressed in HEK293 cells
[42] = Kinetic solubility of compound at pH 7 by HPLC analysis; assay type: physicochemical; details: buffer, read-out: Kinetic_solubility

Sequence of Sodium channel protein type 9 subunit alpha (Q15858 whole entry): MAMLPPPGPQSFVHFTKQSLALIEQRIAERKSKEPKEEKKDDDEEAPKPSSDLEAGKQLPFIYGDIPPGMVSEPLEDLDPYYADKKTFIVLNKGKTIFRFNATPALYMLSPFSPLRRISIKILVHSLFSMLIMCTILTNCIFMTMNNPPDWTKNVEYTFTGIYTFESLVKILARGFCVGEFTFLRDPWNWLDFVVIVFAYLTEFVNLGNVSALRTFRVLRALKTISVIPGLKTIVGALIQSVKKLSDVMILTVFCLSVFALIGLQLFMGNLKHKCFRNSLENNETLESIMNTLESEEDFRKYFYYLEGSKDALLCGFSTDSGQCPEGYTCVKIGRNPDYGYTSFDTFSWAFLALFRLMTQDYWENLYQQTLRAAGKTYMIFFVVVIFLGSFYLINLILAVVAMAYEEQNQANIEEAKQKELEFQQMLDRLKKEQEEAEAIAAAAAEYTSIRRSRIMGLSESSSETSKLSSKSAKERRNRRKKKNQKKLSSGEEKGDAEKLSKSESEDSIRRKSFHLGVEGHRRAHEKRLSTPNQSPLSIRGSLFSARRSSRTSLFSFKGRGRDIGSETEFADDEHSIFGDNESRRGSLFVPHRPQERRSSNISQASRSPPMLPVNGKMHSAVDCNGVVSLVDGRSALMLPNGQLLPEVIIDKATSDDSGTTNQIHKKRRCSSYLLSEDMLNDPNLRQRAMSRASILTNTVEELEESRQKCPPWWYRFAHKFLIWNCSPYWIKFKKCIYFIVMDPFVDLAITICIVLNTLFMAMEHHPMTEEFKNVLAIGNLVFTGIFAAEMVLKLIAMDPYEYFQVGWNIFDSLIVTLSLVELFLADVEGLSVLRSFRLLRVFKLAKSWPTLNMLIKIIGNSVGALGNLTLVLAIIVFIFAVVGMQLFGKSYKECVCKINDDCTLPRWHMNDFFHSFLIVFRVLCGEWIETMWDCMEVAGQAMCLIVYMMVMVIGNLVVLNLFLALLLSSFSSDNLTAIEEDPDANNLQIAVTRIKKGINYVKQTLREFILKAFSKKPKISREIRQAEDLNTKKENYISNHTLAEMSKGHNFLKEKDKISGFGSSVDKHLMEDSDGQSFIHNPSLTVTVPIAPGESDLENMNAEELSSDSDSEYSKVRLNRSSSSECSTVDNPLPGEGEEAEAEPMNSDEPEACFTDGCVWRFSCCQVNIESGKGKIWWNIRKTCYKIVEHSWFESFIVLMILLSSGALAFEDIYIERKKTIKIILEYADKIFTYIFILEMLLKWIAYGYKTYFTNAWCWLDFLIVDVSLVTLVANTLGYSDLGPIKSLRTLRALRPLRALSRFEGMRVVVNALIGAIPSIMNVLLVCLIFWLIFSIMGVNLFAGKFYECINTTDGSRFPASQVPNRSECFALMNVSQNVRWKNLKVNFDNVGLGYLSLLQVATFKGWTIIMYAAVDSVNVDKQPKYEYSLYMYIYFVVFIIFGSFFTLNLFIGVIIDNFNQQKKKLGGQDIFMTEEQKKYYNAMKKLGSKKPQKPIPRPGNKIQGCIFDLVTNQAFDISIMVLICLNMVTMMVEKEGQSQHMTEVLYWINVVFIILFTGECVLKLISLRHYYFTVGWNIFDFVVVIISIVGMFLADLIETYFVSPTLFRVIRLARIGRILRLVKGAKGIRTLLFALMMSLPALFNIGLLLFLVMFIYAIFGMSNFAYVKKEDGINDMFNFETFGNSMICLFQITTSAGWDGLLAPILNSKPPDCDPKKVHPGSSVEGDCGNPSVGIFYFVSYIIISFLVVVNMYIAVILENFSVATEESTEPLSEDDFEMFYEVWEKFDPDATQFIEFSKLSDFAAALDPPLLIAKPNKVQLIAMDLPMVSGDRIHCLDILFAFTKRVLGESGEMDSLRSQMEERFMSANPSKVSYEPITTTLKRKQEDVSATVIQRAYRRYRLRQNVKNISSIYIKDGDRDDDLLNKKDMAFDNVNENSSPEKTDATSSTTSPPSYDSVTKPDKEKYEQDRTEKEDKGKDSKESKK
Sequence of Sodium channel protein type 8 subunit alpha (Q9UQD0 whole entry): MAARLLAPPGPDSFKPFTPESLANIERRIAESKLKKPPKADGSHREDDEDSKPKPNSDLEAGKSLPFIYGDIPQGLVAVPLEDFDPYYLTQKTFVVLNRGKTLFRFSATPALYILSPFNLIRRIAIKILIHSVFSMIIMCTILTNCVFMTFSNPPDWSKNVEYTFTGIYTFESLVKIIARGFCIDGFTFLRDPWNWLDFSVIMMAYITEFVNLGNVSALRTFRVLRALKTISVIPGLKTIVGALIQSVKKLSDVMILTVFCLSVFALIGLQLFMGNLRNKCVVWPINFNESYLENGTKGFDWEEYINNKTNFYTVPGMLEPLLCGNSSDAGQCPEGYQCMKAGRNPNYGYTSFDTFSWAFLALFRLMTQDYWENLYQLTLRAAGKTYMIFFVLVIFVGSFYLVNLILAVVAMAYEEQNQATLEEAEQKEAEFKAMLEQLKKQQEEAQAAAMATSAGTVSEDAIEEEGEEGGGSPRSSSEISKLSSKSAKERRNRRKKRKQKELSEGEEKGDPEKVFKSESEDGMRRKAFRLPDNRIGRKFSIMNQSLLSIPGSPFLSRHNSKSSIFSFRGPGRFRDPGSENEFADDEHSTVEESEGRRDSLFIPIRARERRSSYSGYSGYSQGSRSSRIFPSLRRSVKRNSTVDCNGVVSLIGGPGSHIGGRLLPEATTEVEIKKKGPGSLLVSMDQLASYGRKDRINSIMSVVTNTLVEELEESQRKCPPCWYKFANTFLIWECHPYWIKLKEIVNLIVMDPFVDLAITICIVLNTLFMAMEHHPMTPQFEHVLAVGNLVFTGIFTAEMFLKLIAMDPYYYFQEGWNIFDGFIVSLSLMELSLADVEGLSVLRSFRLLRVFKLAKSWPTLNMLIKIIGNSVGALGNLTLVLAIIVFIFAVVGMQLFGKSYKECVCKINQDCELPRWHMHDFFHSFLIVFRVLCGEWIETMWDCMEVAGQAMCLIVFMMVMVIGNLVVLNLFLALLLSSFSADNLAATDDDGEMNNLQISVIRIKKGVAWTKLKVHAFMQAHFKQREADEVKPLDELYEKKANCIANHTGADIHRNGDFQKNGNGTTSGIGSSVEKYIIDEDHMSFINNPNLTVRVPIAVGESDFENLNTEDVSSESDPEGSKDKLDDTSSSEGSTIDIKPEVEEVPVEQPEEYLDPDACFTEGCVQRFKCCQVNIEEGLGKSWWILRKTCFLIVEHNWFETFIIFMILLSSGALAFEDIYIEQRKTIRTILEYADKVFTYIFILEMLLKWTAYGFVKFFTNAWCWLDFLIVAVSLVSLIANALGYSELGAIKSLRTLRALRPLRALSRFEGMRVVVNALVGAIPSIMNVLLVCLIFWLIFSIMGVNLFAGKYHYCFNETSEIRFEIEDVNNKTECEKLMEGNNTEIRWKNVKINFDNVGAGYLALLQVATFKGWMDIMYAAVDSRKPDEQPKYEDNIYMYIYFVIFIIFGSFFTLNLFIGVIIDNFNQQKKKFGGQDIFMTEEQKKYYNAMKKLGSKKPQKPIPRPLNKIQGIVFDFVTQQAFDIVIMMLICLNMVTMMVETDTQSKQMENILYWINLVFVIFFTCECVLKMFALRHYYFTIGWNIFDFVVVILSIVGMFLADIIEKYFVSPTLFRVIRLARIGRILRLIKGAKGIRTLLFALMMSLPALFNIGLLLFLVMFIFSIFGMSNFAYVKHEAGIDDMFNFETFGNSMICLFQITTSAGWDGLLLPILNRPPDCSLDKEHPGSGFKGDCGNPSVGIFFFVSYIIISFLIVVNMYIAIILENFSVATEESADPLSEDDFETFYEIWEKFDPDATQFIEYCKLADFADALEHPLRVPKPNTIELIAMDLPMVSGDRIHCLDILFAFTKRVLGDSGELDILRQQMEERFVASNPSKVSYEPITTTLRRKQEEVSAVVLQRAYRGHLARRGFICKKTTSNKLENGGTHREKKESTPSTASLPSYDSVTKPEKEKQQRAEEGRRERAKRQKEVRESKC
Sequence of Cytochrome P450 2D6 (P10635 whole entry): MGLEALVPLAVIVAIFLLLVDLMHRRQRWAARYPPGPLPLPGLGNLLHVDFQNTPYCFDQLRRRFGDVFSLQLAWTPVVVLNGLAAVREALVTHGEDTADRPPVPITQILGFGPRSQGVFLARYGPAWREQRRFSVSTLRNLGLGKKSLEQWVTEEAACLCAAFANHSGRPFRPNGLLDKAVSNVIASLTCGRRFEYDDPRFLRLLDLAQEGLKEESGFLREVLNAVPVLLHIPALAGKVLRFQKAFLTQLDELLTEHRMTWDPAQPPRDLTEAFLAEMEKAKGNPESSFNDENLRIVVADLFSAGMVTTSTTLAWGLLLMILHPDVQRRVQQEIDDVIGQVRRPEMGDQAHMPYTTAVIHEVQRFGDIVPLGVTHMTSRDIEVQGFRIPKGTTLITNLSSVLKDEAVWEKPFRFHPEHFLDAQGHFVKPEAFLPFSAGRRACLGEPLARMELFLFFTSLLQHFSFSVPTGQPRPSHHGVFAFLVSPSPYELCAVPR
Sequence of Cytochrome P450 3A4 (P08684 whole entry): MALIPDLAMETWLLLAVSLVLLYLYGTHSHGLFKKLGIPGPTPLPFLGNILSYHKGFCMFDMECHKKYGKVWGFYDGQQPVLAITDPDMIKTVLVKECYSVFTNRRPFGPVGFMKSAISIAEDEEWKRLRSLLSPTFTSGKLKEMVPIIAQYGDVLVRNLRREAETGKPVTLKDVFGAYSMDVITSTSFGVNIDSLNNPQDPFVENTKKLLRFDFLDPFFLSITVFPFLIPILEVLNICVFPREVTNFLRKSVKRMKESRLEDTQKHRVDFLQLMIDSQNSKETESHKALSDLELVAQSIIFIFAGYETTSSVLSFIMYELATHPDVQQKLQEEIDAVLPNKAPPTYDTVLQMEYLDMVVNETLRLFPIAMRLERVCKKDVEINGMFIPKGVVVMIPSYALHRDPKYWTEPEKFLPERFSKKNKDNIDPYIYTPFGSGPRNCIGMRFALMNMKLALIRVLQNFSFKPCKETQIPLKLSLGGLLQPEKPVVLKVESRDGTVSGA

CN[C@H](CNc1cc(F)c(S(=O)(=O)Nc2ncc(F)s2)cc1Cl)CC1CCC1
Papp [1]: 5 ×10⁻⁶ cm/s
IC50 [2]: 1780 nM
IC50 [3]: > 34000 nM
CL [4]: 8090 mL/min/kg

CN[C@H](CNc1cc(F)c(S(=O)(=O)Nc2ncc(F)s2)cc1Cl)C[Si](C)(C)C
IC50 [2]: 44 nM
IC50 [3]: 3130 nM
CL [4]: 500 mL/min/kg

CN[C@H](CNc1cc(F)c(S(=O)(=O)Nc2ncns2)cc1Cl)Cc1ccccc1
IC50 [2]: 1090 nM
IC50 [3]: > 34000 nM

CC1(CNc2cc(F)c(S(=O)(=O)Nc3nccs3)cc2Cl)CCCN1 (stereo in doubt; 4)
IC50 [2]: 2970 nM
IC50 [3]: 2080 nM

N[C@H](CNc1cc(F)c(S(=O)(=O)Nc2nccs2)cc1Cl)Cc1ccccc1
IC50 [2]: > 34000 nM
IC50 [3]: > 34000 nM

CNC(C)(CNc1cc(F)c(S(=O)(=O)Nc2nccs2)cc1Cl)Cc1ccccc1 (stereo in doubt; 10)
IC50 [2]: 1140 nM
IC50 ([3]; hek293): > 34000 nM

CN[C@H](CNc1cc(F)c(S(=O)(=O)Nc2nccs2)cc1Cl)Cc1ccccc1
Papp [1]: 10 ×10⁻⁶ cm/s
IC50 [2]: 240 nM
IC50 [3]: > 34000 nM
CL [4]: 4820 mL/min/kg

CC1(CNc2cc(F)c(S(=O)(=O)Nc3nccs3)cc2Cl)CCCN1 (stereo in doubt; 5)
IC50 [2]: 900 nM
IC50 [3]: 860 nM

CN[C@H](CNc1cc(F)c(S(=O)(=O)Nc2ncc(F)s2)cc1Cl)Cc1ccccc1
Papp [1]: 8 ×10⁻⁶ cm/s
IC50 [2]: 400 nM
IC50 [3]: > 34000 nM
CL [4]: 3020 mL/min/kg

O=S(=O)(Nc1nccs1)c1cc(Cl)c(NCC2CCCN2)cc1F (stereo in doubt; 6)
IC50 [2]: > 34000 nM
IC50 [3]: > 34000 nM

O=S(=O)(Nc1nccs1)c1cc(Cl)c(NCC2CCCN2)cc1F (stereo in doubt; 7)
IC50 ([2]; hek293): > 34000 nM
IC50 ([3]; hek293): > 34000 nM

O=S(=O)(Nc1nccs1)c1cc(Cl)c(NCC2(Cc3ccccc3)CCCN2)cc1F (configuration not stated)
Papp [1]: 13 ×10⁻⁶ cm/s
IC50 [2]: 25 nM
IC50 [3]: 420 nM
CL [4]: 5830 mL/min/kg

CN[C@H](CNc1cc(F)c(S(=O)(=O)Nc2ncc(F)s2)cc1Cl)CC1(C)CC1
Papp [1]: 7 ×10⁻⁶ cm/s
IC50 [2]: 720 nM
IC50 [3]: > 34000 nM
CL [4]: 830 mL/min/kg

CNC(C)(CNc1cc(F)c(S(=O)(=O)Nc2nccs2)cc1Cl)Cc1ccccc1 (stereo in doubt; 9)
IC50 [2]: > 34000 nM
IC50 [3]: > 34000 nM

CN[C@H](CNc1cc(F)c(S(=O)(=O)Nc2ncc(F)s2)cc1Cl)CC1CC1
Papp [1]: 3 ×10⁻⁶ cm/s
IC50 [2]: 5540 nM
IC50 [3]: > 34000 nM
CL [4]: 380 mL/min/kg

CN[C@H](CNc1cc(F)c(S(=O)(=O)Nc2ncc(F)s2)cc1Cl)CC12CC(C1)C2
Papp [1]: 10 ×10⁻⁶ cm/s
IC50 [2]: 120 nM
IC50 [3]: > 34000 nM
CL [4]: 2300 mL/min/kg

CN[C@H](CNc1cc(F)c(S(=O)(=O)Nc2ncc(F)s2)cc1Cl)CC(C)(C)C.Cl
Papp [1]: 8 ×10⁻⁶ cm/s
bioavailability [5]: 25%
half-life [6]: 6 h
solubility kinetic [7]: 170 µM
IC50 (Cytochrome P450 2C9): 28000 nM
EC90 (Mus musculus [8]): 360 nM
concentration at 1.25 h [9]: 0.005 µM
pKa [10]: 9
pKa [11]: 5.4
IC50 [12]: 310 nM
clearance [13]: 4.5 mL/min/kg
IC50 [2]: 300 nM
IC90 (Mus musculus [14]): 220 nM
concentration at 1.75 h [15]: 8.86 µM
concentration at 1.75 h [16]: 3.27 µM
fraction unbound [17]: 0.02
clearance [18]: 29 mL/min/kg
Emax (PXR): 80%
IC50 (Cytochrome P450 2D6): 20000 nM
IC50 (Cytochrome P450 3A4): > 50000 nM
fraction unbound [19]: 0.02
Vd [20]: 2.1 L/kg
IC50 (Mus musculus [21]; Mus musculus, C57BL/6J): 4080 nM
IC90 (Mus musculus [21]; time 1.75 hrs): 6040 nM
Cp(f) [22]: 1.5 µM
IC50 [3]: 18700 nM
fraction unbound [23]: 0.06
clearance [24]: 11 mL/min/kg
bioavailability [25]: 100%
half-life [26]: 2.5 h
efflux ratio (P-glycoprotein [27]): 4.9
IC90 at 5 min (Nav1.5): 3600 nM
Vd [28]: 0.3 L/kg
EC50 [29]: 10000 nM
CLint scaled [30]: 200 mL/min/kg
logD [31]: 1.7
Vd [32]: 0.8 L/kg
concentration at 1.25 h [33]: 0.1 µM
efflux ratio (P-glycoprotein [34]): > 14
Ratio IC50 [35]: 60
bioavailability [36]: 2%
concentration at 1.75 h [37]: 6.64 µM
CLint scaled [38]: 610 mL/min/kg
half-life [39]: 1.3 h
concentration at 1.25 h [40]: 4.9 µM
Ratio IC50 [41]: >390
solubility kinetic [42]: 148 µM
CL [4]: 1670 mL/min/kg

CN(C)[C@H](CNc1cc(F)c(S(=O)(=O)Nc2nccs2)cc1Cl)Cc1ccccc1
IC50 [2]: 850 nM
IC50 [3]: > 34000 nM
